Measurements from ChEMBL document CHEMBL1141088, “A new pyridazine series of GABAA alpha5 ligands” (J Med Chem, 2005).

Columns and labels:
[1] = molecular target: T1, GABA-A receptor; alpha-5/beta-3/gamma-2 (Homo sapiens, UniProt P18507+P28472+P31644); assay: Negative logarithm of effective concentration against GABA-A alpha-5-beta-3-gamma-2 receptor; assay type: protein-complex assay
T1 sequence (P18507 whole entry): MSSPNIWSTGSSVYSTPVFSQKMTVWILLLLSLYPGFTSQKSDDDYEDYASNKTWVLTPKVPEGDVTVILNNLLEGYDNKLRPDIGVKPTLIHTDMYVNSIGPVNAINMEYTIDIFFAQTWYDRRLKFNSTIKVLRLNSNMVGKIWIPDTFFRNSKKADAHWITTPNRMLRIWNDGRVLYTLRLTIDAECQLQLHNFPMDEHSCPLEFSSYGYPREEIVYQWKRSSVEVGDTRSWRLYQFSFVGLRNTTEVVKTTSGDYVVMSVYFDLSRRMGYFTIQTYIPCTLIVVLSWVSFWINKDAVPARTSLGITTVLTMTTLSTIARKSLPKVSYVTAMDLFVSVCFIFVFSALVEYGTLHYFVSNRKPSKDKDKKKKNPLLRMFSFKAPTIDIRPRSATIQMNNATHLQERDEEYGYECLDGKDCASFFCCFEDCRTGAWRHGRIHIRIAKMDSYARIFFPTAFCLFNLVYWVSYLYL
T1 sequence (P28472 whole entry): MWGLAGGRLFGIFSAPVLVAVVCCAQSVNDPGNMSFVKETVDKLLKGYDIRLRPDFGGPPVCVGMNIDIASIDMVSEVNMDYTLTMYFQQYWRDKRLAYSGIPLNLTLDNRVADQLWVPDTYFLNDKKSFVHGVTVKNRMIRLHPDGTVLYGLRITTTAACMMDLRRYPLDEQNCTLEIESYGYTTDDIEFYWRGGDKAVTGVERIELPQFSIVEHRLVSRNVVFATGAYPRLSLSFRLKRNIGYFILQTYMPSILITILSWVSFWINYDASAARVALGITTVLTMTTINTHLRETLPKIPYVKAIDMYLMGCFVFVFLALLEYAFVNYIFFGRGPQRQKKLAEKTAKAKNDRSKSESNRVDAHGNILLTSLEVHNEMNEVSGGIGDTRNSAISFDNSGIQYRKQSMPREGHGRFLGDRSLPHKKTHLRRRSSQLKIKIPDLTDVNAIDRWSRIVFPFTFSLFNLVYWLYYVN
T1 sequence (P31644 whole entry): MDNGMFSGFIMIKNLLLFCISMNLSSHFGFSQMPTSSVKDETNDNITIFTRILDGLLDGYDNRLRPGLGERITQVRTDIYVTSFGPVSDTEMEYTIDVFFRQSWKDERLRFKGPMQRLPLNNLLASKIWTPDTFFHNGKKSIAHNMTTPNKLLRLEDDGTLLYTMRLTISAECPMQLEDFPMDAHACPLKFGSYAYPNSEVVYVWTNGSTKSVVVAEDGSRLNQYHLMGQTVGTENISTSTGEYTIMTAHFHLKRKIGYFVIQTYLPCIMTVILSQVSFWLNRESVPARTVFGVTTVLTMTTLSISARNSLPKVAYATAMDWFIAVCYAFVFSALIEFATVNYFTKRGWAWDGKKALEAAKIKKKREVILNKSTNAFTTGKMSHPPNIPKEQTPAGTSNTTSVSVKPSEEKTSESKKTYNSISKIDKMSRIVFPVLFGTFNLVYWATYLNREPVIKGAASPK
Procedure, shortened: (§1)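 Whole-cell patch clamp of L(tk-) cells stably expressing human α1, α3 or α5 β3γ2s, perfused with bicarbonate saline pH 7.2, CsCl pipette solution pH 7.3. Drugs applied by double-barrelled pipette; GABA in 5 s pulses at 30 s intervals. Modulation measured against a GABA EC20 set for each cell; curves fitted to a Hill equation.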

[2] = molecular target: T2, GABA-A receptor; alpha-1/beta-3/gamma-2 (Homo sapiens, UniProt P14867+P18507+P28472); assay: Negative logarithm of effective concentration against GABA-A alpha-1-beta-3-gamma-2 receptor; assay type: protein-complex assay; procedure, shortened: as §1
T2 sequence (P14867 whole entry): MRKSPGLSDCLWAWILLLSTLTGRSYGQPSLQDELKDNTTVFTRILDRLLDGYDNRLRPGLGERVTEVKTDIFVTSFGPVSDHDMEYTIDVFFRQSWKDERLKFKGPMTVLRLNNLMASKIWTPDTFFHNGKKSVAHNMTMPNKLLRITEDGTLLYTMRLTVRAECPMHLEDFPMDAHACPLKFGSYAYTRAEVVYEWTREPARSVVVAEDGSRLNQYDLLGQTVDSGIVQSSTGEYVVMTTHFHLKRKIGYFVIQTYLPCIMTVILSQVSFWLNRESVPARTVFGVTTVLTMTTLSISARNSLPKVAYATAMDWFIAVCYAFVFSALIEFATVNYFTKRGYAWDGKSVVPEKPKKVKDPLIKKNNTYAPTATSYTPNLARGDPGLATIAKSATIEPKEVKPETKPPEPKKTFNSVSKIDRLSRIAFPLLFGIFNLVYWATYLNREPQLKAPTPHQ
T2 sequence (P18507 whole entry): T1 sequence (P18507 whole entry)
T2 sequence (P28472 whole entry): T1 sequence (P28472 whole entry)

[3] = Low volume of distribution of compound determined after iv administration at 1 mg/kg dose as a solution(1 mg/mL) in a PEG 300:H2O(3:1); assay type: ADME, organism-based; parameters: dose 1 mg/kg, route intravenous; conditions: rat, in vivo, read-out: Vdss
Procedure, shortened: (§2)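 Single rat, cannulated, given 100 units heparin, recovered 48 h, fasted overnight. Dosed 1 mg/kg iv bolus (1 mL/kg) in PEG 300:water 3:1. Serial blood sampled to 6 h and plasma analysed by LC-MS/MS with diazepam internal standard. Cl in mL/min/kg from plasma, T1/2 in hours from 1–3 h data, Vdss in L/kg.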

[4] = Clearance of compound determined after iv administration at 1 mg/kg dose as a solution(1 mg/mL) in a PEG 300:H2O(3:1); assay type: ADME, organism-based; parameters: dose 1 mg/kg, route intravenous; conditions: rat, in vivo; procedure, shortened: as §2
[5] = molecular target: GABA-A receptor; alpha-5/beta-3/gamma-2 (Homo sapiens) (UniProt P18507+P28472+P31644); assay: Maximum inhibition of GABA EC20 response at GABA-A receptor alpha-5-beta-3-gamma-2, n=4; assay type: protein-complex assay; procedure, shortened: as §1
[6] = Half life of compound determined after iv administration at 1 mg/kg dose as a solution(1 mg/mL) in a PEG 300:H2O(3:1); assay type: ADME, organism-based; parameters: dose 1 mg/kg, route intravenous; conditions: rat, in vivo; procedure, shortened: as §2

SMILES: N#Cc1cccc(-c2cnnc(-c3ccccc3)c2)c1
- EC50 [1]: 7.41 nM
- EC50 [2]: 2.95 nM
- Vd [3]: 1.5 L/kg
- clearance [4]: 36 mL/min/kg
- Maximum inhibition [5]: -37%
- half-life [6]: 36 min
